# Laboratory results published in ChEMBL document CHEMBL2086304, “Synthesis and in vitro antimycobacterial and isocitrate lyase inhibition properties of novel 2-methoxy-2'-hydroxybenzanilides, their thioxo analogues and benzoxazoles” (Eur J Med Chem, 2012).
# What was measured:
# [1] = test system: Mycobacterium tuberculosis; experiment: Antimycobacterial activity against Mycobacterium tuberculosis 331/88 after 14 days by micromethod; format: functional; settings: 331/88, 336 h
# Procedure, shortened: (§1)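 Inocula: M. tuberculosis My 331/88 at 10^-3 dilution, M. avium My 330/88 at 10^-5, M. kansasii My 235/80 and clinical isolate 6509/96 at 10^-4. Compounds added in DMSO at 1000 down to 0.5 (twofold series). Read at 14 and 21 days, plus 7 days for M. kansasii. MIC taken as lowest concentration inhibiting growth.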
# [2] = test system: Mycobacterium tuberculosis; experiment: Antimycobacterial activity against Mycobacterium tuberculosis 331/88 after 21 days by micromethod; format: functional; settings: 331/88, 504 h; procedure, shortened: as §1
# Mycobacterium avium [3] = experiment: Antimycobacterial activity against isoniazid resistance Mycobacterium avium 330/88 after 14 days by micromethod; format: functional; settings: 330/88, 336 h; procedure, shortened: as §1
# Mycobacterium avium [4] = experiment: Antimycobacterial activity against isoniazid resistance Mycobacterium avium 330/88 after 21 days by micromethod; format: functional; settings: 330/88, 504 h; procedure, shortened: as §1
# Mycobacterium kansasii [5] = experiment: Antimycobacterial activity against Mycobacterium kansasii 6509/96 clinical isolate after 7 days by micromethod; format: functional; settings: 6509/96, 168 h; procedure, shortened: as §1
# Mycobacterium kansasii [6] = experiment: Antimycobacterial activity against isoniazid resistance Mycobacterium kansasii 225/80 after 7 days by micromethod; format: functional; settings: 225/80, 168 h
# Mycobacterium kansasii [7] = experiment: Antimycobacterial activity against isoniazid resistance Mycobacterium kansasii 225/80 after 14 days by micromethod; format: functional; settings: 225/80, 336 h
# Mycobacterium kansasii [8] = experiment: Antimycobacterial activity against isoniazid resistance Mycobacterium kansasii 225/80 after 21 days by micromethod; format: functional; settings: 225/80, 504 h
# Mycobacterium kansasii [9] = experiment: Antimycobacterial activity against Mycobacterium kansasii 6509/96 clinical isolate after 14 days by micromethod; format: functional; settings: 6509/96, 336 h; procedure, shortened: as §1
# Mycobacterium kansasii [10] = experiment: Antimycobacterial activity against Mycobacterium kansasii 6509/96 clinical isolate after 21 days by micromethod; format: functional; settings: 6509/96, 504 h; procedure, shortened: as §1
# [11] = biological target: T1, Isocitrate lyase (Mycobacterium tuberculosis) (UniProt P9WKK7); experiment: Inhibition of Mycobacterium tuberculosis H37Rv isocitrate lyase expressed in Escherichia coli HB101 at 10 umol/L
# T1 sequence (whole entry): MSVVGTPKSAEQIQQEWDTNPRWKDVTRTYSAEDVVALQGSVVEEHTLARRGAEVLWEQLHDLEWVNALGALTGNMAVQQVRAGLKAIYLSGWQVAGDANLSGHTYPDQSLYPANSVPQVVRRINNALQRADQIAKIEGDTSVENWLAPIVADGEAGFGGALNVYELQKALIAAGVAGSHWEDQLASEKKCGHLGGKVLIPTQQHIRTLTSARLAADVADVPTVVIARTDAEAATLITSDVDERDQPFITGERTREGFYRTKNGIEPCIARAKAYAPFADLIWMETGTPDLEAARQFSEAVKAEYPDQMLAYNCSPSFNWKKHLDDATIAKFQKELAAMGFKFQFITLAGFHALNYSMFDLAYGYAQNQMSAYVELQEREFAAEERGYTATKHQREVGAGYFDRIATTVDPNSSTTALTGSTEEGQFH
# Procedure, shortened: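 Isocitrate lyase assayed per Dixon–Kornberg in 96-well format. Buffer: 50 mmol/L KH2PO4, 4 mmol/L MgCl2, 4 mmol/L phenylhydrazine, 12 mmol/L cysteine, pH 7.0. Glyoxylate phenylhydrazone read at 324 nm. Compounds added in DMSO, with DMSO-alone inhibition subtracted.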
# HepG2 = experiment: Cytotoxicity against human HepG2 cells after 24 hrs by CellTiter-96 cell viability assay; format: functional, cell-based; settings: HepG2, 24 h
# Procedure, shortened: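 Hep G2 human hepatic cells (passage 12), 10,000 per well, grown 24 h at 37 °C, 5% CO2 in MEM with 1% glutamine, 10% FBS and 1% nonessential amino acids. Compounds in DMSO at eight increasing concentrations, quadruplicate, 24 h at 37 °C. Kit reagent added, 1.5 h at 37 °C, absorbance 490 nm. IC50 is the concentration reducing viability to 50% of control.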
# [12] = Selectivity index, ratio of IC50 for human HepG2 cells to MIC for Mycobacterium tuberculosis 331/88 after 14 days; format: functional
# Procedure, shortened: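 Cytotoxicity in Hep G2 cells (passage 12), 10,000 cells/well, in MEM with 10% FBS, 1% glutamine and 1% nonessential amino acids. Cells preincubated 24 h, 37 °C, 5% CO2. Compounds in DMSO at eight concentrations in quadruplicate, 24 h. MTS-type reagent added for 1.5 h, A490 read, IC50 taken at 50% viability. SI = this IC50 over the 14-day M. tuberculosis MIC.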
SMILES,MIC [1],MIC [2],MIC (Mycobacterium avium [3]),MIC (Mycobacterium avium [4]),MIC (Mycobacterium kansasii [5]),MIC (Mycobacterium kansasii [6]),MIC (Mycobacterium kansasii [7]),MIC (Mycobacterium kansasii [8]),MIC (Mycobacterium kansasii [9]),MIC (Mycobacterium kansasii [10]),inhibition [11],IC50 (HepG2),Selectivity Index [12]
COc1cc(Cl)ccc1C(=O)Nc1cc(C(F)(F)F)ccc1O,250 µM,250 µM,250 µM,250 µM,250 µM,250 µM,250 µM,250 µM,250 µM,250 µM,0%,25.4 µM,0.1
COc1cc(Cl)ccc1C(=S)Nc1cc(Cl)c(Cl)cc1O,32 µM,32 µM,62.5 µM,62.5 µM,16 µM,16 µM,32 µM,62.5 µM,32 µM,62.5 µM,0%,3.16 µM,0.1
COc1cc(Cl)ccc1C(=S)Nc1cc(Br)ccc1O,32 µM,32 µM,32 µM,62.5 µM,32 µM,16 µM,32 µM,62.5 µM,32 µM,62.5 µM,0%,6.53 µM,0.2
COc1ccc(Cl)cc1C(=S)Nc1cc(Br)ccc1O,16 µM,32 µM,32 µM,32 µM,16 µM,8 µM,16 µM,16 µM,16 µM,32 µM,8%,8.74 µM,0.55
COc1cc(Cl)ccc1C(=O)Nc1ccc(Br)cc1O,125 µM,125 µM,125 µM,125 µM,125 µM,125 µM,125 µM,125 µM,125 µM,125 µM,0%,46.6 µM,0.37
COc1ccc(Cl)cc1C(=S)Nc1ccc(Cl)cc1O,16 µM,32 µM,32 µM,62.5 µM,32 µM,16 µM,32 µM,62.5 µM,32 µM,32 µM,0%,4.45 µM,0.28
